These results are taken from ChEMBL document CHEMBL2390927, “Design, synthesis and antimicrobial evaluation of novel benzimidazole type of Fluconazole analogues and their synergistic effects with Chloromycin, Norfloxacin and Fluconazole” (2013).

≈ marks a conversion by molar mass, not a printed value.

Assay [1] concerns Micrococcus luteus. In words: Antibacterial activity against Micrococcus luteus ATCC 4698 after 24 hrs by two-fold serial dilution method. Type of assay: functional. Conditions: ATCC 4698, 24 h. An outline of the steps: (§1)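 MIC taken as the lowest concentration giving complete growth inhibition, by standard two-fold serial dilution in 96-well plates following NCCLS. Stocks in DMSO, diluted in Mueller–Hinton broth. Inoculum adjusted with sterile saline to 1 × 10⁵ CFU. DMSO with inoculum and no drug served as solvent control. Growth read visually and spectrophotometrically, in triplicate.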

Assay [2] relates to Candida. The assay can be described thus: Antifungal activity against Candida mycoderma after 24 hrs by two-fold serial dilution method. In kind it is functional. An outline of the steps: (§2)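 Spore suspension in sterile distilled water from one-day-old cultures on Sabouraud agar, final 1–5 × 10³ spore mL⁻¹. Compound stocks diluted in sterile RPMI 1640 as two-fold serial dilutions in microdilution plates. MIC is the lowest concentration completely inhibiting growth. Growth monitored visually and spectrophotometrically, in triplicate.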

Assay [3] concerns Cyberlindnera jadinii. In words: Antifungal activity against Candida utilis after 24 hrs by two-fold serial dilution method. Type of assay: functional. The conditions noted are these: Williopsis jadinii. The gist of the method: as §2
Assay [4] has as its system Saccharomyces cerevisiae. The assay can be described thus: Antifungal activity against Saccharomyces cerevisiae after 24 hrs by two-fold serial dilution method. In kind it is functional. An outline of the steps:
as §2

In assay [5] the test system is Salmonella typhi. The assay can be described thus: Antibacterial activity against Bacillus typhi after 24 hrs by two-fold serial dilution method. In kind it is functional, Salmonella enterica subsp. enterica serovar Typhi. The conditions noted are these: Salmonella enterica. The gist of the method:
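Two-fold serial dilution in 96-well plates following NCCLS; compounds dissolved in DMSO as stocks, then diluted in Mueller-Hinton broth; bacterial suspension adjusted with sterile saline to 1 × 10⁵ CFU; MIC taken as lowest concentration completely inhibiting growth, monitored visually and spectrophotometrically; DMSO-plus-inoculum well as solvent control; triplicate.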

Assay [6] has as its system Bacillus. In words: Antibacterial activity against Bacillus proteus ATCC 13315 after 24 hrs by two-fold serial dilution method. Type of assay: functional. Conditions: ATCC 13315, 24 h. The gist of the method: as §1
Assay [7] concerns Staphylococcus aureus. The assay can be described thus: Antibacterial activity against methicillin-resistant Staphylococcus aureus N315 after 24 hrs by two-fold serial dilution method. In kind it is functional. The conditions noted are these: N315, 24 h.
The subject of assay [8] is Staphylococcus aureus. In words: Antibacterial activity against Staphylococcus aureus ATCC 6538 after 24 hrs by two-fold serial dilution method. In kind it is functional. Conditions: ATCC 6538, 24 h.
Assay [9] has as its system Bacillus subtilis. The assay can be described thus: Antibacterial activity against Bacillus subtilis ATCC 21216 after 24 hrs by two-fold serial dilution method. The conditions noted are these: ATCC 21216, 24 h. In kind it is functional. The gist of the method:
as §1

Assay [10] concerns Candida albicans. In words: Antifungal activity against Candida albicans ATCC 76615 after 24 hrs by two-fold serial dilution method. The conditions noted are these: ATCC 76615, 24 h. Type of assay: functional. An outline of the steps: as §2
Assay [11] deals with Aspergillus flavus. The assay can be described thus: Antifungal activity against Aspergillus flavus after 24 hrs by two-fold serial dilution method. In kind it is functional. The gist of the method:
as §2

Assay [12] has as its system Pseudomonas aeruginosa. In words: Antibacterial activity against Pseudomonas aeruginosa ATCC 27853 after 24 hrs by two-fold serial dilution method. In kind it is functional. The conditions noted are these: ATCC 27853, 24 h. The gist of the method: as §1
Assay [13] has as its system Escherichia coli. The assay can be described thus: Antibacterial activity against Escherichia coli JM109 after 24 hrs by two-fold serial dilution method. In kind it is functional. The conditions noted are these: JM109, 24 h.

As usually defined, the MIC is the lowest concentration found to suppress growth. A higher MIC goes with a need for much substance. Turning to `Cc1ccc(N(Cc2nc3ccccc3[nH]2)Cc2ccc(F)cc2F)cc1`, the MIC in assay [1] is 64 µg/mL (≈ 176 µM); in assay [2], 32 µg/mL (≈ 88.1 µM); in [3] it was 32 µg/mL (≈ 88.1 µM); in assay [4], 64 µg/mL (≈ 176 µM); in assay [5] it was 32 µg/mL (≈ 88.1 µM); in assay [6], 64 µg/mL (≈ 176 µM). Moreover, the MIC turned out to be 16 µg/mL (≈ 44 µM) in assay [7]; 16 µg/mL (≈ 44 µM) in assay [8]; 32 µg/mL (≈ 88.1 µM) in assay [9]; 32 µg/mL (≈ 88.1 µM) in assay [10]; 32 µg/mL (≈ 88.1 µM) in [11]; 32 µg/mL (≈ 88.1 µM) in assay [12]. The same molecule gave an MIC in [13] of 128 µg/mL (≈ 352 µM).

In the case of `Cc1ccc(N(Cc2nc3ccccc3[nH]2)Cc2ccc(Cl)cc2Cl)cc1`, the MIC was found to be 128 µg/mL (≈ 323 µM) in assay [1]; 128 µg/mL (≈ 323 µM) in assay [2]; 64 µg/mL (≈ 161 µM) in assay [3]; 64 µg/mL (≈ 161 µM) in assay [4]; 64 µg/mL (≈ 161 µM) in assay [5]; 32 µg/mL (≈ 80.7 µM) in [6]. The MIC in [7] was determined as 64 µg/mL (≈ 161 µM); in [8], 64 µg/mL (≈ 161 µM); in [9], 32 µg/mL (≈ 80.7 µM); in [10] it was 64 µg/mL (≈ 161 µM); in [11], 128 µg/mL (≈ 323 µM); in [12] it was 64 µg/mL (≈ 161 µM). The lowest concentration to inhibit growth in assay [13] (MIC) was 32 µg/mL (≈ 80.7 µM).

Turning to `Cc1ccc(N(Cc2ccc(Cl)c(Cl)c2)Cc2nc3ccccc3[nH]2)cc1`, the MIC worked out at 64 µg/mL (≈ 161 µM) in [1]; 128 µg/mL (≈ 323 µM) in [2]; 64 µg/mL (≈ 161 µM) in assay [3]; 128 µg/mL (≈ 323 µM) in [4]; 64 µg/mL (≈ 161 µM) in [5]; 128 µg/mL (≈ 323 µM) in assay [6]. Moreover, the MIC in assay [7] came out at 64 µg/mL (≈ 161 µM); in assay [8] it was 32 µg/mL (≈ 80.7 µM); in assay [9] it was 128 µg/mL (≈ 323 µM); in [10] it was 128 µg/mL (≈ 323 µM); in assay [11], 128 µg/mL (≈ 323 µM); in assay [12], 128 µg/mL (≈ 323 µM). This molecule also showed an MIC in assay [13] of 64 µg/mL (≈ 161 µM).

`Fc1ccc(N(Cc2nc3ccccc3[nH]2)Cc2ccc(Cl)cc2Cl)c(F)c1`: the MIC in [1] is 64 µg/mL (≈ 153 µM); in assay [2], 64 µg/mL (≈ 153 µM); in [3] it was 32 µg/mL (≈ 76.5 µM); in [4], 32 µg/mL (≈ 76.5 µM); in assay [5], 128 µg/mL (≈ 306 µM); in assay [6] it was 32 µg/mL (≈ 76.5 µM). Further, the MIC was 128 µg/mL (≈ 306 µM) in assay [7]; 64 µg/mL (≈ 153 µM) in assay [8]; 64 µg/mL (≈ 153 µM) in [9]; 128 µg/mL (≈ 306 µM) in [10]; 64 µg/mL (≈ 153 µM) in assay [11]; 64 µg/mL (≈ 153 µM) in [12]. Further, the minimum inhibitory concentration (MIC) in [13] amounted to 32 µg/mL (≈ 76.5 µM).

For `CCCCCCCCN(Cc1nc2ccccc2[nH]1)c1ccc(C)cc1.Cl.Cl`, the MIC in [1] amounted to 64 µg/mL; in assay [2], 128 µg/mL; in assay [3], 64 µg/mL; in assay [4], 64 µg/mL; in [5], 64 µg/mL; in assay [6], 64 µg/mL. For the same molecule, the MIC turned out to be 128 µg/mL in assay [7]; 64 µg/mL in assay [8]; 128 µg/mL in [9]; 64 µg/mL in [10]; 128 µg/mL in assay [11]; 128 µg/mL in assay [12]. For the same molecule, 128 µg/mL was the least that counted as inhibitory in assay [13] (MIC).

In the case of `O=C(N[C@H](CO)[C@H](O)c1ccc([N+](=O)[O-])cc1)C(Cl)Cl` [CHLORAMPHENICOL], the MIC in assay [1] was 8 µg/mL (≈ 24.8 µM); in assay [5], 32 µg/mL (≈ 99 µM); in [6] it was 32 µg/mL (≈ 99 µM); in assay [8] it was 8 µg/mL (≈ 24.8 µM); in [9] it was 32 µg/mL (≈ 99 µM).

With `OC(Cn1cncn1)(Cn1cncn1)c1ccc(F)cc1F` [FLUCONAZOLE], the MIC in assay [2] was found to be 4 µg/mL (≈ 13.1 µM); in assay [3] it was 8 µg/mL (≈ 26.1 µM); in assay [4] it was 16 µg/mL (≈ 52.2 µM); in assay [10], 1 µg/mL (≈ 3.27 µM); in assay [11], 256 µg/mL (≈ 836 µM).

`CCn1cc(C(=O)O)c(=O)c2cc(F)c(N3CCNCC3)cc21` [NORFLOXACIN]: the MIC came out at 1 µg/mL (≈ 3.13 µM) in assay [1]; 1 µg/mL (≈ 3.13 µM) in assay [5]; 4 µg/mL (≈ 12.5 µM) in assay [6]; 1 µg/mL (≈ 3.13 µM) in assay [7]; 8 µg/mL (≈ 25.1 µM) in [8]; 2 µg/mL (≈ 6.26 µM) in assay [9]. The MIC in [12] and in assay [13] was 1 µg/mL (≈ 3.13 µM) each time.
